Results reported in ChEMBL document CHEMBL4627246, “Pyroglutamide-Based P2X7 Receptor Antagonists Targeting Inflammatory Bowel Disease” (J Med Chem, 2020).
The source made the active and inactive calls. The calls are words filed in the database; no cut-off is given here.

Tests used:
[1] = tested on: Mus musculus; assay: Antiinflammatory activity against DSS-induced colitis C57BL/6J mouse model assessed as reduction in DAI score at 2.5 mg/kg, ip administered daily and measured for 15 days; type: functional; conditions: 360 h
Method in brief: (§1)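 DSS colitis in WT mice: 3.8% DSS in drinking water days 1–5, then tap water for 10 days; compound 2.5 mg/kg given i.p. daily in 10% DMSO/PBS; cohorts of 10 mice per group, placebo as comparator; weight loss and clinical disease score tracked; colon sections at day 14 stained with H&E and histologically scored; data as mean ± SEM.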

[2] = target: T1, P2X purinoceptor 7 (Homo sapiens) (UniProt Q99572); assay: Antagonist activity at P2X7R in human THP1 cells assessed as inhibition of LPS and BzATP-induced ROS production at 10^-6mol/L pretreated with compound followed by LPS/BzATP addition and measured after 6 hrs by kinetic chemiluminescence based fluorometric analysis; type: cell-based; conditions: THP-1
T1 sequence (whole entry): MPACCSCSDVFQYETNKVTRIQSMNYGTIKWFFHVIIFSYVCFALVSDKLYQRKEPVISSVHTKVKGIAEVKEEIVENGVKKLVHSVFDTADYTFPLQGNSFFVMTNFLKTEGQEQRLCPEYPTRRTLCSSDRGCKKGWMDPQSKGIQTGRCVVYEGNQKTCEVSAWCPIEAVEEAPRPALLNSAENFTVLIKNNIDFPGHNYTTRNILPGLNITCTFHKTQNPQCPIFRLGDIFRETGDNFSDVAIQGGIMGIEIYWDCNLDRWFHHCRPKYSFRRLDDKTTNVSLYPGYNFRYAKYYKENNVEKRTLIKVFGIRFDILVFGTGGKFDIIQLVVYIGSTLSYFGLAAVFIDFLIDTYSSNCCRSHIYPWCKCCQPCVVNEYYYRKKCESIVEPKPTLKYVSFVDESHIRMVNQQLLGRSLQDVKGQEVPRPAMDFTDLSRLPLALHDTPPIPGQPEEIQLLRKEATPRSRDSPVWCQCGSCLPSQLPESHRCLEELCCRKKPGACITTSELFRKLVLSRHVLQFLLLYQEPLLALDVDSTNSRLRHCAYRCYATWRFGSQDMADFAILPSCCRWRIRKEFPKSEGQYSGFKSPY
Method in brief: (§2)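 Differentiated THP-1 macrophages (10^5 cells, RPMI 1640 + 10% FBS) pretreated with antagonist at 10^-6 mol/L before LPS (10 μmol/L) and BzATP (70 μmol/L), 37 °C, 5% CO2; ROS detected as luminol (50 μM)/horseradish peroxidase (50 μg/mL) chemiluminescence on a fluorometer; H2O2 without cells as positive control.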

[3] = Drug metabolism in human liver microsomes assessed as metabolite N-[(2,4-dichlorophenyl)methyl]-5-oxo-pyrrolidine-2-carboxamide formation at 0.2 mg/ml incubated for 60 mins by UPLC-MS/MS analysis; type: ADME, Microsome; conditions: 1 h
Method in brief: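 Human liver microsomes (2 mg protein/mL) pre-activated with alamethicin in 0.1 M Tris-HCl/10 mM MgCl₂ pH 7.4, added to dried residue of 0.2 mg/mL compound solution; cofactors UDPGA 5 mM, NADPH 1.3 mM, G6P 3.3 mM, G6PD 0.5 U/mL. 37 °C, 60 min; stopped with methanol plus internal standards. Supernatant analysed by online-extraction UPLC on C18 with Q-TOF MS, ESI+.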

[4] = target: T1, P2X purinoceptor 7 (Homo sapiens); assay: Antagonist activity at P2X7R in human THP1 cells assessed as inhibition of LPS and BzATP-induced ROS production at 10^-6mol/L pretreated with compound followed by LPS/BzATP addition and measured after 5 hrs by kinetic chemiluminescence based fluorometric analysis; type: cell-based; conditions: THP-1; method in brief: as §2
[5] = target: T1, P2X purinoceptor 7 (Homo sapiens); assay: Antagonist activity at P2X7R in human THP1 cells assessed as inhibition of LPS and BzATP-induced ROS production at 10^-6mol/L pretreated with compound followed by LPS/BzATP addition and measured after 4 hrs by kinetic chemiluminescence based fluorometric analysis; type: cell-based; conditions: THP-1; method in brief: as §2
[6] = target: T1, P2X purinoceptor 7 (Homo sapiens); assay: Antagonist activity at P2X7R in human THP1 cells assessed as inhibition of LPS and BzATP-induced mature form of IL-1beta expression in cells supernatant at 10^-6 mol/L pretreated with compound followed by LPS/BzATP addition and measured after 2 to 6 hrs by Western blot analysis; type: cell-based; conditions: THP-1
[7] = tested on: Mus musculus; assay: Antiinflammatory activity against DSS-induced colitis C57BL/6J mouse model assessed as decrease in inflammation level in colon at 2.5 mg/kg, ip administered daily and measured after day 14 by hematoxylin and eosin staining based microscopic analysis; type: functional; conditions: 336 h; method in brief: as §1
[8] = tested on: Mus musculus; assay: Antiinflammatory activity against DSS-induced colitis C57BL/6J mouse model assessed as reduction in diarrhea at 2.5 mg/kg, ip administered daily and measured for 15 days; type: functional, organism-based; method in brief: as §1
[9] = tested on: Mus musculus; assay: Antiinflammatory activity against DSS-induced colitis C57BL/6J mouse model assessed as body weight loss at 2.5 mg/kg, ip administered daily and measured for 15 days relative to placebo-treated control; type: functional; method in brief: as §1
[10] = tested on: Mus musculus; assay: Antiinflammatory activity against DSS-induced colitis C57BL/6J mouse model assessed as reduction in rectal bleeding at 2.5 mg/kg, ip administered daily and measured for 15 days; type: functional, organism-based; method in brief: as §1
[11] = tested on: Mus musculus; assay: Antiinflammatory activity against DSS-induced colitis C57BL/6J mouse model assessed as areas of normal colonic mucosa with straight and larger crypts on muscularis mucosa at 2.5 mg/kg, ip administered daily and measured after day 14 by hematoxylin and eosin staining based microscopic analysis; type: functional, organism-based; method in brief: as §1
[12] = target: T1, P2X purinoceptor 7 (Homo sapiens); assay: Antagonist activity at P2X7R in human THP1 cells assessed as inhibition of LPS and BzATP-induced IL-1beta expression by measuring increase in proIL-1beta expression in cell supernatant extract at 10^-6 mol/L pretreated with compound followed by LPS/BzATP addition and measured after 6 hrs by Western blot analysis; type: cell-based; conditions: THP-1

Row | SMILES | inhibition in vivo at 2.5 mg/kg [1] | inhibition [2] | Drug metabolism [3] | inhibition [4] | inhibition [5] | inhibition [6] | inhibition in vivo at 2.5 mg/kg [7] | Activity [8] | Activity [9] | Activity [10] | Activity [11] | inhibition [12]
1 | O=C(NCc1ccc(Cl)cc1Cl)[C@@H]1CCC(=O)N1c1cccs1 | 31% | inactive | Metabolite_Detected | Active | Active | Active | 42 to 50% | Active | 50% | Active | Active | Active
2 | O=C(NCc1ccc(Cl)cc1Cl)[C@@H]1CCC(=O)N1c1ccsc1 | – | inactive | – | Active | Active | Active | – | – | – | – | – | Active
